Measured values pooled from the literature.
Protocols differ between the studies behind these lines.
Target: Casein kinase I isoform gamma-1 (CSNK1G1, Homo sapiens, UniProt Q9HCP0)

SMILES | read-out | mode | technique | concentration | measurement | result
Cn1nc(C(F)(F)F)cc1-c1cnc(N2CCc3cc(S(=O)(=O)Nc4c(F)cc(Cl)cc4F)cc(N4CCCC4=O)c32)nc1 | cell-free assay |  | competition with immobilised ligand | 1 µM | remaining binding | 100%
O=C(Nc1cnn(-c2csc(C(=O)NC3COC3)c2)c1)Nc1ccccc1Cl | enzyme activity | inhibitor |  | 5 µM | remaining activity | 99%
C=CC(=O)Nc1cc(Nc2nccc(Nc3cc(Cl)c(F)cc3C(C)(C)O)n2)c(OC)cc1N1CC[C@@H](N(C)C)C1 | enzyme activity | inhibitor |  | 1 µM | inhibition | 15%
COc1cc(Cl)c(C(=O)N[C@@H](CN[C@H]2CC[C@@H](N)CC2)Cc2ccc(C#N)cc2)cc1-c1ccc(CN[C@H](C)c2ccc(C)cc2)o1 | enzyme activity | inhibitor |  | 1 µM | remaining activity | 87%
Cc1ccc(NC(=O)c2ccc(C)c(C(F)(F)F)c2)cc1C#Cc1nn(C2CCC(O)CC2)c2ncnc(N)c12 (centres unmarked) | cell-free assay |  |  | 10 µM | remaining signal | 83%
C[C@@H]1CCN(C(=O)CC#N)C[C@@H]1N(C)c1ncnc2[nH]ccc12 | cell-free assay | inhibitor |  | 0.5 µM | remaining signal | 101%
COc1cc2ncnc(Nc3ccc(Oc4ccccc4)c(C)c3C)c2cc1OC | enzyme activity | inhibitor |  | 1 µM | inhibition | 0%
COc1cc2c(Nc3ccc(Br)cc3F)ncnc2cc1OCC1CCN(C)CC1 | cell-free assay |  |  | 0.5 µM | remaining signal | 100%
CCC(=O)N[C@@H]1CC[C@H](C(=O)N(C)c2ccc(-c3nc4ccccc4o3)cc2)C1 | cell-free assay |  | competition with immobilised ligand | 1 µM | remaining binding | 100%
Cc1ccc(Nc2nccc(N(C)c3ccc4c(C)n(C)nc4c3)n2)cc1S(N)(=O)=O | enzyme activity | inhibitor |  | 0.3 µM | inhibition | -27%
CCc1ccccc1C(=O)Nc1n[nH]c2c(C)c(F)c(C3C(C#N)=C(C)N(C)C(C)=C3C#N)cc12 | cell-free assay |  | competition with immobilised ligand | 1 µM | remaining binding | 95%
CC(C)(C)c1nc(-c2cccc(NS(=O)(=O)c3c(F)cccc3F)c2F)c(-c2ccnc(N)n2)s1 | enzyme activity | inhibitor | radiometric | 1 µM | remaining activity | 96%
CCS(=O)(=O)c1cc2cc(C[C@@](O)(CC(C)(C)c3ccc(F)cc3C(N)=O)C(F)(F)F)[nH]c2cn1 | cell-free assay |  | competition with immobilised ligand | 1 µM | remaining binding | 100%
CNC(=O)c1cc(Oc2ccc(NC(=O)Nc3ccc(Cl)c(C(F)(F)F)c3)cc2)ccn1 | enzyme activity | inhibitor |  | 10 µM | inhibition | -13%
CC(C)(O)c1cncc(-c2nc3ccc(F)cc3n2C2CC2)c1 | cell-free assay |  | competition with immobilised ligand | 1 µM | remaining binding | 100%
O=C1Nc2ccc(Cl)cc2C1=Cc1cc(Cl)c(O)c(Cl)c1 | cell-free assay |  |  | 0.5 µM | remaining signal | 89%
CN1CC(Oc2cnc(C#N)cc2-c2ccn3nc(NC(=O)C4CC4)cc3c2)C1 | enzyme activity | inhibitor |  | 1 µM | inhibition | -3%
Cc1cnc(NC2CCOCC2)nc1-n1cnc(C(=O)NC(CN)c2cc(F)cc(Cl)c2)c1 (centres unmarked) | enzyme activity | inhibitor | radiometric | 1 µM | remaining activity | 66%
O=C(O)[C@H]1[C@H](Cn2nnc3ccccc3c2=O)CC[C@@H]1C(=O)c1ccc(OCCC2CCOCC2)cc1 | cell-free assay |  | competition with immobilised ligand | 1 µM | remaining binding | 94%
Nc1ncnc2occ(-c3ccc(NC(=O)Nc4cc(C(F)(F)F)ccc4F)cc3)c12 | cell-free assay | inhibitor |  | 20 µM | remaining signal | 18%
